Values joined by “and” are separate entries in the source; they are usually repeats but may differ in a detail not shown here. Identical values can stand only once.
Experiments:
[1] = biological target: D(2) dopamine receptor (Canis lupus familiaris) (UniProt Q9GJU1); assay: In vivo antagonism activity against dopamine D2 receptor was measured as emesis in dog when administered subcutaneously; type: functional, organism-based
Canis familiaris [2] = assay: In vivo antagonism of cisplatin-induced emesis in dog measured as emetic episodes, twice the dose of 3 mg/kg in 2 dogs; type: functional, Canis lupus familiaris
Summary of the method: (§1)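 Nonfasted mature male or female beagles were dosed sc twice, 30 min before and 120 min after cisplatin (3 mg/kg iv; 3 mg/mL in warm 0.9% saline, used immediately). Emesis was observed up to 5 h; events within 2 min counted as one episode. Results were given as mean emetic episodes and % protection versus a dynamic control (historical and concurrent saline means pooled). t test versus saline.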

D(2) dopamine receptor = D(2) dopamine receptor (Rattus norvegicus, UniProt P61169); assay: In vitro antagonistic activity against Dopamine receptor D2 was evaluated for the inhibition of [3H]spiperone binding
Summary of the method: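 Rat striatal membranes were prepared by differential centrifugation in 50 mM Tris pH 7.4 at 4 °C. Membrane protein (10 mg) was incubated 15 min at 37 °C with 0.1 nM [3H]spiperone and varying competitor concentrations. Buffer: 50 mM Tris HCl pH 7.5, 0.1% ascorbic acid, pargyline, 120 mM NaCl, 5 mM KCl, 2 mM CaCl2, 1 mM MgCl2. (+)-Butaclamol defined nonspecific binding. Bound ligand was collected by filtration and scintillation counted. IC50 by log-logit regression.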

Canis familiaris [3] = assay: In vivo antagonism of cisplatin-induced emesis in dog measured as percentage protection for twice the dose of 3 mg/kg in 2 dogs; type: functional, Canis lupus familiaris; summary of the method: as §1
Mustela putorius furo [4] = assay: In vivo antagonism of cisplatin-induced emesis in ferret measured as emetic episodes, twice the dose of 3 mg/kg and in 3 ferrets; type: functional
Summary of the method: (§2)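 Nonfasted castrated male Fitch ferrets (1–1.5 kg) had jugular catheters implanted ≥48 h earlier under anesthesia. Compounds or saline were given iv twice, 5 min before and 90 min after cisplatin (12 mg/kg iv; 12 mg/mL in warm 0.9% saline). Emesis was observed up to 4 h; events within 1 min counted as one episode. Results were given as mean emetic episodes and % protection versus a pooled historical/concurrent control. t test versus saline.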

Mustela putorius furo [5] = assay: In vivo antagonism of cisplatin-induced emesis in ferret measured as percentage protection for twice the dose of 3 mg/kg and in 3 ferrets; type: functional; summary of the method: as §2
[6] = biological target: D(2) dopamine receptor (Rattus norvegicus) (UniProt P61169); assay: In vivo antagonism activity against D2 receptor was measured as stereotypy in rat when administered subcutaneously; type: functional, organism-based
Summary of the method: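 Male Long Evans rats (275 g) were dosed sc in dilute aqueous HCl (pH 4.5-5.5) 30 min before apomorphine (1 mg/kg sc).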

[7] = biological target: D(2) dopamine receptor (Rattus norvegicus) (UniProt P61169); assay: In vivo antagonistic activity against dopamine D2 receptor was measured as catalepsy in rat when administered subcutaneously; type: functional, organism-based
Summary of the method: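 Male Long Evans rats (275 g) received graded sc doses in dilute aqueous HCl (pH 4.5-5.5). They were observed 180 min for catalepsy, scored when the animal stayed stationary ≥15 s on a four-cork template.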

Canis familiaris [8] = assay: In vivo antagonism of cisplatin-induced emesis in dog measured as emetic episodes, twice the dose of 6 mg/kg in 2 dogs; type: functional, Canis lupus familiaris; summary of the method: as §1
Canis familiaris [9] = assay: In vivo antagonism of cisplatin-induced emesis in dog measured as percentage protection for twice the dose of 6 mg/kg in 2 dogs; type: functional, Canis lupus familiaris; summary of the method: as §1
Mustela putorius furo [10] = assay: In vivo antagonism of cisplatin-induced emesis in ferret measured as percentage protection for twice the dose of 3 mg/kg and in 2 ferrets; type: functional; summary of the method: as §2
Canis familiaris [11] = assay: In vivo antagonism of cisplatin-induced emesis in dog measured as percentage protection for twice the dose of 0.3 mg/kg in 2 dogs; type: functional, Canis lupus familiaris; summary of the method: as §1
Canis familiaris [12] = assay: In vivo antagonism of cisplatin-induced emesis in dog measured as emetic episodes, twice the dose of 0.3 mg/kg in 2 dogs; type: functional, Canis lupus familiaris; summary of the method: as §1
Mustela putorius furo [13] = assay: In vivo antagonism of cisplatin-induced emesis in ferret measured as emetic episodes, twice the dose of 1 mg/kg and in 3 ferrets; type: functional; summary of the method: as §2
Mustela putorius furo [14] = assay: In vitro antagonism of cisplatin-induced emesis in ferret measured as percentage protection for twice the dose of 1 mg/kg and in 3 ferrets; type: functional; conditions: in the assay text read “In vivo” for “In vitro”; summary of the method: as §2
Canis familiaris [15] = assay: in vivo antagonism of cisplatin-induced emesis in dog measured as emetic episodes, twice the dose of 0.3 mg/kg in 2 dogs; type: functional, Canis lupus familiaris
Canis familiaris [16] = assay: In vivo antagonism of cisplatin-induced emesis in dog measured as emetic episodes, twice the dose of 3 mg/kg in 3 dogs; type: functional, Canis lupus familiaris; summary of the method: as §1
Canis familiaris [17] = assay: In vivo antagonism of cisplatin-induced emesis in dog measured as emetic episodes, twice the dose of 6 mg/kg in 3 dogs; type: functional, Canis lupus familiaris
Summary of the method: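 Nonfasted mature male or female beagles received test compound or saline sc twice, 30 min before and 120 min after cisplatin (3 mg/kg iv; 3 mg/mL in warm 0.9% saline, used at once). Emesis observed up to 5 h. Emetic episode = expulsion of stomach content; events within 2 min counted as one. Protection calculated against a dynamic control (historical mean pooled with concurrent saline control).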

Canis familiaris [18] = assay: In vivo antagonism of cisplatin-induced emesis in dog measured as percentage protection for twice the dose of 0.2 mg/kg in 4 dogs; type: functional, Canis lupus familiaris; summary of the method: as §1
Canis familiaris [19] = assay: In vivo antagonism of cisplatin-induced emesis in dog measured as percentage protection for twice the dose of 0.8 mg/kg in 3 dogs; type: functional, Canis lupus familiaris; summary of the method: as §1
Canis familiaris [20] = assay: Protection against cisplatin-induced emesis in dog measured as percentage protection for twice the dose of 0.2 mg/kg; type: functional, Canis lupus familiaris
Canis familiaris [21] = assay: Protection against cisplatin-induced emesis in dog measured as percentage protection for twice the dose of 0.8 mg/kg and in 3 dogs(1 protected); type: functional, Canis lupus familiaris
Canis familiaris [22] = assay: Protection against cisplatin-induced emesis in dog measured as percentage protection for twice the dose of 2.5 mg/kg and in 4 dogs(2 protected); type: functional, Canis lupus familiaris
Canis familiaris [23] = assay: (§3) In vivo antagonism of cisplatin-induced emesis in dog measured as emetic episodes, twice the dose of 2.5 mg/kg in 4 dogs; type: functional, Canis lupus familiaris; summary of the method: as §1
Canis familiaris [24] = assay: as §3; type: functional, Canis lupus familiaris; summary of the method: as §1; remark: listed apart in the source
Canis familiaris [25] = assay: […] cisplatin-induced emesis in dog was measured for as stereotypy when administered iv twice daily; type: functional; conditions: Canis lupus familiaris
Canis familiaris [26] = assay: (§4) In vivo antagonism of cisplatin-induced emesis in dog measured as emetic episodes, twice the dose of 0.2 mg/kg in 4 dogs; type: functional, Canis lupus familiaris; summary of the method: as §1
Canis familiaris [27] = assay: as §4; type: functional, Canis lupus familiaris; summary of the method: as §1; remark: listed apart in the source
Canis familiaris [28] = assay: (§5) In vivo antagonism of cisplatin-induced emesis in dog measured as emetic episodes, twice the dose of 0.8 mg/kg in 3 dogs; type: functional, Canis lupus familiaris; summary of the method: as §1
Canis familiaris [29] = assay: as §5; type: functional, Canis lupus familiaris; summary of the method: as §1; remark: listed apart in the source
Canis familiaris [30] = assay: In vivo antagonism of cisplatin-induced emesis in dog measured as percentage protection for twice the dose of 2.5 mg/kg in 4 dogs; type: functional, Canis lupus familiaris; summary of the method: as §1
Mustela putorius furo [31] = assay: In vivo antagonism of cisplatin-induced emesis in ferret measured as percentage protection for twice the dose of 0.2 mg/kg in 4 ferrets; type: functional; summary of the method: as §2
Mustela putorius furo [32] = assay: In vivo antagonism of cisplatin-induced emesis in ferret measured as emetic episodes, twice the dose of 2.5 mg/kg in 5 ferrets; type: functional; summary of the method: as §2
Mustela putorius furo [33] = assay: In vivo antagonism of cisplatin-induced emesis in ferret measured as emetic episodes, twice the dose of 0.2 mg/kg in 4 ferrets; type: functional; summary of the method: as §2
Mustela putorius furo [34] = assay: In vivo antagonism of cisplatin-induced emesis in ferret measured as emetic episodes, twice the dose of 0.8 mg/kg in 5 ferrets; type: functional; summary of the method: as §2
Mustela putorius furo [35] = assay: In vivo antagonism of cisplatin-induced emesis in ferret measured as percentage protection for twice the dose of 0.8 mg/kg in 5 ferrets; type: functional; summary of the method: as §2
Mustela putorius furo [36] = assay: (§6) In vivo antagonism of cisplatin-induced emesis in ferret measured as percentage protection for twice the dose of 2.5 mg/kg in 5 ferrets; type: functional; summary of the method: as §2
Mustela putorius furo [37] = assay: as §6; type: functional; summary of the method: as §2; remark: listed apart in the source
Mustela putorius furo [38] = assay: antagonism of cisplatin-induced emesis in ferret measured when administered intravenously twice daily; conditions: iv

D(2) dopamine receptor (Rattus norvegicus), sequence (P61169 whole entry): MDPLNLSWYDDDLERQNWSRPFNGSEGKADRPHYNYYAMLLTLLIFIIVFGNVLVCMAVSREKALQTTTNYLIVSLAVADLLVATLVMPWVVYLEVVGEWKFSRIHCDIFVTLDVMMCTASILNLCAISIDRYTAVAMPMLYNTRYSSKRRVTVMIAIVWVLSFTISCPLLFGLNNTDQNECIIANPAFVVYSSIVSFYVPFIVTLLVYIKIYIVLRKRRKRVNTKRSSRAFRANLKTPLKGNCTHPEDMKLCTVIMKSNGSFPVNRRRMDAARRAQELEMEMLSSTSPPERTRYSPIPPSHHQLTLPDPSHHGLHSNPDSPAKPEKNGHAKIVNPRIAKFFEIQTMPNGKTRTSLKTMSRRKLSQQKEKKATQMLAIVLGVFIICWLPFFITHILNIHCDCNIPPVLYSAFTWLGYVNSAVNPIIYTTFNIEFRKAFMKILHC
D(2) dopamine receptor, sequence (P61169 whole entry): as above
D(2) dopamine receptor (Canis lupus familiaris), sequence (Q9GJU1 whole entry): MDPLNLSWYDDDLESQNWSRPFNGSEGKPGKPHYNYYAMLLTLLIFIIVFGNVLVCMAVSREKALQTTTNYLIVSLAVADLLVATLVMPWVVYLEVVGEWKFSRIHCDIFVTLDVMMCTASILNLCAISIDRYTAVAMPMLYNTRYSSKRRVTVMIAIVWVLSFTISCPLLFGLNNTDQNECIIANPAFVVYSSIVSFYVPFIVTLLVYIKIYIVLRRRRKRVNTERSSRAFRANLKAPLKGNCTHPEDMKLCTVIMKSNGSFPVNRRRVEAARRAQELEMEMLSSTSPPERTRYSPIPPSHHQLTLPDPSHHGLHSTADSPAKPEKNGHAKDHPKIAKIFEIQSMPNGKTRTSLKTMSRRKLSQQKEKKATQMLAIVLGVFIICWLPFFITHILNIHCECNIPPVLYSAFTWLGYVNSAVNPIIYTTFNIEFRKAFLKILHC

CCN(CC)CCNC(=O)c1cc(Cl)c(N)cc1OC(C)C#N (stereo unspecified)
ED50 [1]: > 3 mg/kg | Emetic episodes (Canis familiaris [2]): 2.5 | IC50 (D(2) dopamine receptor): > 1000 nM | Protection (Canis familiaris [3]): 80% | Emetic episodes (Mustela putorius furo [4]): 2.7 | Protection (Mustela putorius furo [5]): 63% | ED50 [6]: > 40 mg/kg | ED50 [7]: > 40 mg/kg

CCN(CC)CCNC(=O)c1cc(Cl)c(N)cc1O
ED50 [1]: > 1 mg/kg | IC50 (D(2) dopamine receptor): > 1000 nM | Emetic episodes (Canis familiaris [8]): 2 | Protection (Canis familiaris [9]): 84% | Protection (Mustela putorius furo [10]): 40% | ED50 [6]: > 40 mg/kg | ED50 [7]: > 40 mg/kg

CCN(CC)CCNC(=O)c1cc(Cl)c(N)cc1OC(C)(C)C(C)=O
Protection (Canis familiaris [11]): 77% | ED50 [1]: > 3 mg/kg | IC50 (D(2) dopamine receptor): > 1000 nM | Emetic episodes (Canis familiaris [12]): 2.7 | Emetic episodes (Mustela putorius furo [13]): 2.7 | Protection (Mustela putorius furo [14]): 62% | ED50 [6]: > 40 mg/kg | ED50 [7]: > 40 mg/kg

C=CCCOc1cc(N)c(Cl)cc1C(=O)NCCN(CC)CC
ED50 [1]: > 3 mg/kg | Emetic episodes (Canis familiaris [2]): 3.5 | IC50 (D(2) dopamine receptor): > 1000 nM | Protection (Canis familiaris [3]): 71% | Emetic episodes (Mustela putorius furo [4]): 3.7 | Protection (Mustela putorius furo [5]): 50% | ED50 [6]: > 40 mg/kg | ED50 [7]: > 40 mg/kg

CCN(CC)CCNC(=O)c1cc(Cl)c(N)cc1OCC(=O)Cc1ccccc1
Protection (Canis familiaris [11]): 0% | ED50 [1]: > 3 mg/kg | IC50 (D(2) dopamine receptor): > 1000 nM | Emetic episodes (Canis familiaris [15]): 13 | Emetic episodes (Mustela putorius furo [4]): 0 | Protection (Mustela putorius furo [5]): 100% | ED50 [6]: > 40 mg/kg | ED50 [7]: > 40 mg/kg

C=CCN1CCCC1CNC(=O)c1cc2nn[nH]c2cc1OC (stereo unspecified) [ALIZAPRIDE]
ED50 [1]: 0.3 mg/kg | Emetic episodes (Canis familiaris [16]): 4.3 | Emetic episodes (Canis familiaris [17]): 4.7 | Protection (Canis familiaris [3]; 3 mg/kg): 69% and 66% | Emetic episodes (Mustela putorius furo [4]): 5 | Protection (Mustela putorius furo [5]): 27% | ED50 [6]: > 40 mg/kg | ED50 [7]: > 40 mg/kg

CCN(CC)CCNC(=O)c1cc(Cl)c(N)cc1OC [METOCLOPRAMIDE]
Protection (Canis familiaris [18]): 58% | Protection (Canis familiaris [19]): 92% | Protection (Canis familiaris [20]): 58% | Protection (Canis familiaris [21]): 92% | Protection (Canis familiaris [22]): 92% | Emetic episodes (Canis familiaris [23]): 1 | Emetic episodes (Canis familiaris [24]): 1 | ED50 (Canis familiaris [25]): 0.18 mg/kg | ED50 [1]: 0.36 mg/kg | Emetic episodes (Canis familiaris [26]): 5 | Emetic episodes (Canis familiaris [27]): 5 | Emetic episodes (Canis familiaris [28]): 1 | Emetic episodes (Canis familiaris [29]): 1 | Protection (Canis familiaris [30]): 92% | Protection (Mustela putorius furo [31]): 22% and 21% | Emetic episodes (Mustela putorius furo [32]): 0.6 | Emetic episodes (Mustela putorius furo [33]): 5.5 | Emetic episodes (Mustela putorius furo [34]): 2.4 | Protection (Mustela putorius furo [35]): 73% and 66% | Protection (Mustela putorius furo [36]): 91% | ED50 [6]: 4 mg/kg | ED50 [7]: 26 mg/kg | Protection (Mustela putorius furo [37]): 90% | ED50 (Mustela putorius furo [38]): 0.53 mg/kg

Reference: ChEMBL document CHEMBL1124174, “Substituted benzamides. 1. Potential nondopaminergic antagonists of chemotherapy-induced nausea and emesis” (J Med Chem, 1988)
